Measured values of several laboratories.
Protocols differ between the studies behind these lines.
Target: Serine/threonine-protein kinase PRP4 homolog (PRPF4B, Homo sapiens, UniProt Q13523)

| Structure (SMILES) | test | setting | measurement | result |
| --- | --- | --- | --- | --- |
| Nc1ncnc2occ(-c3ccc(NC(=O)Nc4cc(C(F)(F)F)ccc4F)cc3)c12 | cell-free assay, inhibitor | 20 µM | remaining signal | 100% |
| CCCCNc1ncc2c(-c3ccc(F)cc3)nn(C[C@H]3CC[C@H](N)CC3)c2n1 | target engagement in cells, inhibitor, chemoproteomics | 20 mM | inhibition | -1.2% |
| COc1ccc2c(O[C@@H]3C[C@H]4C(=O)N[C@]5(C(=O)O)CC5/C=C\CCCCC[C@H](NC(=O)OC5CCCC5)C(=O)N4C3)cc(-c3csc(NC(=O)C(C)C)n3)nc2c1C (some centres unmarked) | cell-free assay, competition with immobilised ligand | 1 µM | remaining binding | 93% |
| Cc1ccc(C(=O)Nc2ccc(CN3CCN(C)CC3)c(C(F)(F)F)c2)cc1C#Cc1cnc2cccnn12 | enzyme activity, inhibitor | 23.5 nM | remaining activity | 91% |
| CC(=O)c1c(NS(C)(=O)=O)c2cc(-c3ccc(Cl)cc3)c(-c3ccc(Cl)cc3Cl)nc2n(C)c1=O | cell-free assay, competition with immobilised ligand | 1 µM | remaining binding | 83% |
| CN1CC(Oc2cnc(C#N)cc2-c2ccn3nc(NC(=O)C4CC4)cc3c2)C1 | enzyme activity, inhibitor | 1 µM | inhibition | 3% |
| c1ccc(CNc2nc(N3CCOc4ccccc43)nc3c2CCCC3)cc1 | target engagement in cells, inhibitor, chemoproteomics | 20 mM | inhibition | -6.7% |
| Cc1ccc(C(=O)NCc2ccsc2)cc1C#Cc1cn(C(C)C)c2ncnc(N)c12 | enzyme activity, inhibitor | 1 µM | activity vs control | 114% |
